Source: ChEMBL document CHEMBL3244072, “Synthesis and antiviral and enzymatic studies of certain 3-deazaguanines and their imidazolecarboxamide precursors” (J Med Chem, 1978)
The source made the active and inactive calls. No cut-off for these calls is given here.

Key:
Staphylococcus aureus = test: Antimicrobial activity against Staphylococcus aureus at 0.4 umol/mL by broth microdilution method; format: functional, organism-based
Summary of the method: (§1)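 Broth dilution in defined medium against clinical isolates of each organism.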

Microsporum canis = test: Antimicrobial activity against Microsporum canis at 0.4 umol/mL by broth microdilution method; format: functional, organism-based; summary of the method: as §1
Epidermophyton floccosum = test: Antimicrobial activity against Epidermophyton floccosum at 0.4 umol/mL by broth microdilution method; format: functional, organism-based; summary of the method: as §1
[1] = test system: Trichophyton mentagrophytes; test: Antimicrobial activity against Trichophyton mentagrophytes at 0.4 umol/mL by broth microdilution method; format: functional, organism-based; summary of the method: as §1
Pseudomonas aeruginosa = test: Antimicrobial activity against Pseudomonas aeruginosa at 0.4 umol/mL by broth microdilution method; format: functional, organism-based; summary of the method: as §1
Candida albicans = test: Antimicrobial activity against Candida albicans at 0.4 umol/mL by broth microdilution method; format: functional, organism-based; summary of the method: as §1
KB [2] = test: Antiviral activity against Adenovirus type 3 infected in human KB cells assessed as inhibition of virus-induced cytopathic effect after 72 hrs relative to control; format: functional, cell-based; conditions: Human adenovirus 3
Summary of the method: (§2)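 Cell monolayers (18-24 h) infected with 320 CCID50 of virus; compound added within 15 min at half-log dilutions from 1000 to 1 μg/mL. After 72 h at 37 °C, CPE and cytotoxicity scored microscopically (0-4). Virus rating = sum of (control CPE − treated CPE) over drug levels, halved at any level showing toxicity.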

Influenza B virus [3] = test: Antiviral activity against Influenza B virus Lee infected in Swiss-Webster mouse assessed as host mean survival days at 40 mg/kg, po qd for 9 days; format: functional, B/Lee/1940
Human alphaherpesvirus 2 = test: Antiviral activity against HSV2 infected in human KB cells assessed as inhibition of virus-induced cytopathic effect after 72 hrs relative to control; format: functional, organism-based; summary of the method: as §2
Human respirovirus 3 = test: Antiviral activity against Parainfluenza virus 3 infected in human KB cells assessed as inhibition of virus-induced cytopathic effect after 72 hrs relative to control; format: functional, organism-based; summary of the method: as §2
Vaccinia virus = test: Antiviral activity against Vaccinia virus infected in human KB cells assessed as inhibition of virus-induced cytopathic effect after 72 hrs relative to control; format: functional, organism-based; conditions: Orthopoxvirus vaccinia; summary of the method: as §2
Human alphaherpesvirus 1 = test: Antiviral activity against HSV1 infected in human KB cells assessed as inhibition of virus-induced cytopathic effect after 72 hrs relative to control; format: functional, organism-based; summary of the method: as §2
KB [4] = test: Antiviral activity against Rhinovirus type 13 infected in human KB cells assessed as inhibition of virus-induced cytopathic effect after 72 hrs relative to control; format: functional, cell-based; conditions: Human rhinovirus A13; summary of the method: as §2
Escherichia coli [5] = test: Antimicrobial activity against Escherichia coli at 0.0025 to 0.125 umol/mL by broth microdilution method; format: functional, organism-based; summary of the method: as §1
Ehrlich [6] = test: Inhibition of guanine nucleotide biosynthesis in mouse EAC assessed as [14C]hypoxanthine incorporation at 1 mM after 60 mins by TLC analysis; format: functional; conditions: 1 h
Summary of the method: (§3)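 Ehrlich ascites tumor cells (about 6 × 10^6 cells/mL) preincubated 20 min at 37 °C with or without 1 mM compound. [14C]hypoxanthine (55 μCi/μmol) then added to 0.1 mM final for 60 min. Label in adenine or guanine nucleotides of the acid-soluble fraction measured by TLC; inhibition calculated against untreated cells.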

Influenza B virus [7] = test: Antiviral activity against Influenza B virus Lee infected in Swiss-Webster mouse assessed as host mean survival days at 10 mg/kg, po qd for 9 days; format: functional, B/Lee/1940
Ehrlich [8] = test: Inhibition of adenine nucleotide biosynthesis in mouse EAC assessed as [14C]hypoxanthine incorporation at 1 mM after 60 mins by TLC analysis; format: functional; conditions: 1 h; summary of the method: as §3
[9] = biological target: Bifunctional purine biosynthesis protein ATIC (Homo sapiens) (UniProt P31939); test: Inhibition of Escherichia coli IMP cyclohydrolase (unknown origin) assessed as ratio of compound concentration for 50% inhibition of enzyme activity to 1.7 to 3 x 10^-5 M of substrate concentration
Summary of the method: (§4)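 Enzymes partially purified from Escherichia coli B. Substrate at 1.7-3.0 × 10^-5 M. Value is the ratio of inhibitor concentration giving 50% inhibition to substrate concentration.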

Escherichia coli [10] = test: Inhibition of Escherichia coli adenylosuccinate synthetase assessed as ratio of compound concentration for 50% inhibition of enzyme activity to 1.7 to 3 x 10^-5 M of substrate concentration; summary of the method: as §4
Escherichia coli [11] = test: Inhibition of Escherichia coli IMP dehydrogenase assessed as ratio of compound concentration for 50% inhibition of enzyme activity to 1.7 to 3 x 10^-5 M of substrate concentration; summary of the method: as §4
Influenza B virus [12] = test: Antiviral activity against Influenza B virus Lee infected in Swiss-Webster mouse assessed as host mean survival days at 2.5 mg/kg, po qd for 9 days; format: functional, B/Lee/1940
Influenza B virus [13] = test: Antiviral activity against Influenza B virus Lee infected in Swiss-Webster mouse assessed as host mean survival days at 12.5 mg/kg, po qd for 9 days; format: functional, B/Lee/1940
Influenza B virus [14] = test: Antiviral activity against Influenza B virus Lee infected in Swiss-Webster mouse assessed as host mean survival days at 100 mg/kg, po qd for 9 days; format: functional, B/Lee/1940
Influenza B virus [15] = test: Antiviral activity against Influenza B virus Lee infected in Swiss-Webster mouse assessed as host mean survival days at 50 mg/kg, po qd for 9 days; format: functional, B/Lee/1940

Sequence of Bifunctional purine biosynthesis protein ATIC (Homo sapiens) (P31939 whole entry, looked up): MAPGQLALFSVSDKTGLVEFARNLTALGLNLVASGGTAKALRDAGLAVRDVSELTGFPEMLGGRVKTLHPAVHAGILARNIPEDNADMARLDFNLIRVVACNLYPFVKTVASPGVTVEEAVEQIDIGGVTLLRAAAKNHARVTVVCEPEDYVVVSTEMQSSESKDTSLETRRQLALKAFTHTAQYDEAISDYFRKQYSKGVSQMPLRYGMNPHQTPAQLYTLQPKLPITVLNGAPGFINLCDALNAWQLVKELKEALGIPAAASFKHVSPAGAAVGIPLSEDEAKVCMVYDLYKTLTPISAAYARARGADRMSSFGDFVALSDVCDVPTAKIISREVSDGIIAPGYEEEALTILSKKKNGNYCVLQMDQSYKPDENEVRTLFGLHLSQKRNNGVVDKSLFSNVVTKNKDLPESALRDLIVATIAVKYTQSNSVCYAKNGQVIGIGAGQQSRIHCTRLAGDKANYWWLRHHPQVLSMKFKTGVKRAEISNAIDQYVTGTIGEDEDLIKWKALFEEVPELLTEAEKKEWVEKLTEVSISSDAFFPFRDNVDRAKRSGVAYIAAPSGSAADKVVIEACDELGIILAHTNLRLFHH

SMILES | Activity (Staphylococcus aureus) | Activity (Microsporum canis) | Activity (Epidermophyton floccosum) | Activity [1] | Activity (Pseudomonas aeruginosa) | Activity (Candida albicans) | Activity (Human respirovirus 3) | Activity (Human alphaherpesvirus 1) | Activity (KB [4]) | also measured
C[C@H]1O[C@@H](n2cnc3cc(N)[nH]c(=O)c32)[C@H](O)[C@@H]1O | inactive | inactive | inactive | inactive | inactive | inactive | – | – | – | –
Nc1cc2[nH]cnc2c(=O)[nH]1 [DEZAGUANINE] | inactive | inactive | inactive | inactive | inactive | inactive | Active | Active | Active | Activity (KB [2]): Active; Time (Influenza B virus [3]): 0.23 days; Activity (Human alphaherpesvirus 2): Active; Activity (Vaccinia virus): Active; Activity (Escherichia coli [5]): Active; inhibition at 1000 µM (Ehrlich [6]): 40%; Time (Influenza B virus [7]): >0.3 days; inhibition at 1000 µM (Ehrlich [8]): 20%
N#CCc1c(C(N)=O)ncn1C1CCCCO1 (stereo unspecified) | inactive | inactive | inactive | inactive | inactive | inactive | – | – | – | –
CC(=O)O[C@@H]1O[C@H](C)[C@@H](OC(C)=O)[C@H]1OC(C)=O | inactive | inactive | inactive | inactive | inactive | inactive | – | – | – | –
CC(=O)Nc1cc2[nH]cnc2c(=O)[nH]1 | inactive | inactive | inactive | inactive | inactive | inactive | – | – | – | –
Nc1cc2ncn([C@@H]3O[C@H](CO)[C@@H](O)[C@H]3O)c2c(=O)[nH]1 | – | – | – | – | – | – | – | – | – | Activity (Escherichia coli [5]): Active
NC(=O)c1ncn([C@@H]2O[C@H](COP(=O)(O)O)[C@@H](O)[C@H]2O)n1 | – | – | – | – | – | – | – | – | – | Ratio [9]: 0.46; Ratio (Escherichia coli [10]): 160; Ratio (Escherichia coli [11]): 0.016
Nc1cc2c(ncn2C2CCCCO2)c(=O)[nH]1 (stereo unspecified) | inactive | inactive | inactive | inactive | inactive | inactive | – | – | – | –
Nc1cc2c(ncn2[C@@H]2O[C@H](CO)[C@@H](O)[C@H]2O)c(=O)[nH]1 | inactive | inactive | inactive | inactive | inactive | inactive | Active | Active | Active | Activity (KB [2]): Active; Time (Influenza B virus [3]): >0.3 days; Activity (Human alphaherpesvirus 2): Active; Time (Influenza B virus [12]): 0.118 days; Activity (Vaccinia virus): Active; inhibition at 1000 µM (Ehrlich [6]): 38%; Time (Influenza B virus [7]): >0.3 days; inhibition at 1000 µM (Ehrlich [8]): 24%
Nc1cc2c(ncn2[C@@H]2O[C@H](COP(=O)(O)O)[C@@H](O)[C@H]2O)c(=O)[nH]1 | inactive | inactive | inactive | inactive | inactive | inactive | Active | Active | Active | Activity (KB [2]): Active; Activity (Human alphaherpesvirus 2): Active; Activity (Vaccinia virus): Active; inhibition at 1000 µM (Ehrlich [6]): 68%; Ratio (Escherichia coli [10]): 20; Ratio (Escherichia coli [11]): 0.068; inhibition at 1000 µM (Ehrlich [8]): 18%
COC(=O)c1ncn(C2CCCCO2)c1CC#N (stereo unspecified) | inactive | inactive | inactive | inactive | inactive | inactive | – | – | – | Time (Influenza B virus [13]): >0.3 days
COC(=O)c1c(CC#N)ncn1[C@@H]1O[C@H](C)[C@@H](OC(C)=O)[C@H]1OC(C)=O | inactive | inactive | inactive | inactive | inactive | inactive | – | – | – | –
CC(=O)Nc1cc2c(ncn2[C@@H]2O[C@H](COC(C)=O)[C@@H](OC(C)=O)[C@H]2OC(C)=O)c(=O)[nH]1 | inactive | inactive | inactive | inactive | inactive | inactive | – | – | – | –
COC(=O)c1ncn([C@@H]2O[C@H](C)[C@@H](OC(C)=O)[C@H]2OC(C)=O)c1CC#N | inactive | inactive | inactive | inactive | inactive | inactive | – | – | – | –
C[C@H]1O[C@@H](n2cnc(C(N)=O)c2CC#N)[C@H](O)[C@@H]1O | inactive | inactive | inactive | inactive | inactive | inactive | – | – | – | –
C[C@H]1O[C@@H](n2cnc3c(=O)[nH]c(N)cc32)[C@H](O)[C@@H]1O | inactive | inactive | inactive | inactive | inactive | inactive | inactive | Active | inactive | –
COC(=O)c1c(CC#N)ncn1C1CCCCO1 (stereo unspecified) | inactive | inactive | inactive | inactive | inactive | inactive | – | – | – | –
C1=COCCC1 | inactive | inactive | inactive | inactive | inactive | inactive | – | – | – | –
CN(C)/C=N/c1cc2c(ncn2[C@@H]2O[C@H](CO)[C@@H](O)[C@H]2O)c(=O)[nH]1 | inactive | inactive | inactive | inactive | inactive | inactive | – | – | – | –
CC(=O)OC[C@H]1O[C@@H](n2cnc(C(N)=O)c2CC#N)[C@H](OC(C)=O)[C@@H]1OC(C)=O | inactive | inactive | inactive | inactive | inactive | inactive | – | – | – | –
Nc1cc2ncn(C3CCCCO3)c2c(=O)[nH]1 (stereo unspecified) | inactive | inactive | inactive | inactive | inactive | inactive | inactive | Active | Active | –
N#CCc1c(C(N)=O)ncn1[C@@H]1O[C@H](CO)[C@@H](O)[C@H]1O | inactive | inactive | inactive | inactive | inactive | inactive | inactive | Active | inactive | Time (Influenza B virus [13]): >0.3 days; Activity (Human alphaherpesvirus 2): Active; Activity (Vaccinia virus): inactive; inhibition at 1000 µM (Ehrlich [6]): 11%; Time (Influenza B virus [14]): >0.3 days; inhibition at 1000 µM (Ehrlich [8]): 6%; Time (Influenza B virus [15]): 0.118 days
NC(=O)c1ncn([C@@H]2O[C@H](CO)[C@@H](O)[C@H]2O)n1 [RIBAVIRIN] | – | – | – | – | – | – | Active | Active | Active | Activity (KB [2]): Active; Activity (Human alphaherpesvirus 2): Active; Activity (Vaccinia virus): Active; inhibition at 1000 µM (Ehrlich [6]): 65%; inhibition at 1000 µM (Ehrlich [8]): 14%
